An excerpt weighted towards active compounds, which were near 1.5% of everything screened.
EBI2 antag: EBI2 (human) antagonism; AID 651636; 360,000 tested, 0.81% active; inhibition, % at 5 µM; EBI2 beta-arrestin recruitment, luminescence, 7a,25-OHC stimulated; P32249; in the data active = inhibition above about 38%;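 note: enzyme fragment complementation signal reports receptor beta-arrestin coupling in cells; 0% = agonist plus DMSO wells and 100% = wells without agonist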
CCR6 antagonist: blocks CCL20-driven beta-arrestin recruitment at human CCR6; inhibition, % at 20 µM; CHO-K1 CCR6 PathHunter beta-arrestin, luminescence, CCL20-stimulated; 340,000 tested, 0.49% active; P51684; AID 493098;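 active = compounds whose inhibition of the agonist-driven luminescence signal at 20 µM reaches about 50%, limit read from the data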;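 note: cells stimulated with CCL20 at 14 nM final; plate controls were DMSO with CCL20 for no effect and DMSO without agonist for full effect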
APJ agonist: agonists of human APJ apelin receptor | P35414 | CHO-K1 APJ PathHunter beta-arrestin, luminescence; 0% DMSO wells, 100% apelin | activation, % at 20 µM | 330,000 tested, 0.11% active | AID 2520;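 active = activation more than six SD over the plate average, tested at 20 µM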;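 note: 0% = DMSO alone and 100% = apelin-13 at 10 nM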
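Test system: CHO-K1 APJ beta-arrestin complementation cell line. Amount: cell density 1000 per well. Controls: DMSO negative, 10 nM Apelin-13 positive. Signal: luminescent beta-gal fragment complementation, chemiluminescent substrate. Read-out basis: agonist-driven arrestin binding to APJ. Timing: compound stimulation 90 min at 25 °C, detection 60 min.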
APJ antag: antagonists of human APJ apelin receptor. P35414. inhibition, % at 20 µM. AID 2521. 330,000 tested, 0.32% active. CHO-K1 APJ beta-arrestin complementation, luminescence;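 active = inhibition above about 40% at 20 µM, limit read from the data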;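 note: cells challenged with 10 nM apelin-13 agonist together with compound; plate controls were apelin-13 plus DMSO wells for no effect and DMSO wells lacking apelin-13 for full effect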
CXCR6 inh: blocks human CXCR6 beta-arrestin recruitment; 360,000 tested, 0.36% active; CHO-K1 PathHunter CXCR6 beta-arrestin, luminescence; inhibition, % at 20 µM; in the data active = inhibition above about 34%, passing the limit was not always enough;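 note: antagonist mode with CXCL16 agonist at 10 nM final; 0% = 10 nM CXCL16 with DMSO and 100% = unstimulated wells without agonist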
Target sequence (O00574 whole entry, looked up): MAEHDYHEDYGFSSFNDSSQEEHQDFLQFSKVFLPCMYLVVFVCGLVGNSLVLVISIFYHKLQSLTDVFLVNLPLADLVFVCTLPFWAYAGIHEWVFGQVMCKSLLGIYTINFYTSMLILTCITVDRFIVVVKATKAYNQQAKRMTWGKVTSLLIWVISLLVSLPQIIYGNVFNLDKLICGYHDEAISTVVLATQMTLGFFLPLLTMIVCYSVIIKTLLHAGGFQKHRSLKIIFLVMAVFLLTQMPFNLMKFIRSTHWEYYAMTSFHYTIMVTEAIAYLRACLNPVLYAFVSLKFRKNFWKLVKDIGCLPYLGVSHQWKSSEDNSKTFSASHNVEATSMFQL
EBI2 conf: EBI2 (human) antagonism, single concentration confirmation | shares compounds with EBI2 antag | EBI2 beta-arrestin luminescence, 7a,25-OHC antagonism | inhibition, % at 5 µM | 2,400 tested, 29% active | AID 651997;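 active = inhibition of at least 50%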
EBI2 agonist: EBI2 agonism counter-screen; shares compounds with EBI2 antag; EBI2-expressing cells, agonist mode, luminescence, 60 min; 0% vehicle, 100% 7α,25-dihydroxycholesterol control; activation, % at 5 µM; 2,400 tested, under 10 active; AID 652000;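 active = activation of at least 50%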
bGal cs: inhibits E. coli beta-galactosidase, counter-screen for EBI2 antagonists. shares compounds with EBI2 antag. purified beta-galactosidase, luminescent Galacton Star, 15 min. inhibition, % at 5 µM. 2,400 tested, 1% active. AID 652176;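 active = replicate-average signal at least 3 plate SD below neutral wells, shown as high inhibition, flagging enzyme-inhibiting false positives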;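 note: 0% = DMSO wells with enzyme and 100% = wells lacking enzyme; higher means stronger loss of beta-gal luminescence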
Active calls of the source: *.

`CC(C)CNc1ncnc2c1ncn2[C@H]1CN(C2CCCC2)C[C@@H](CO)O1` gave EBI2 antag -3 and CXCR6 inh -6.
For COc1ccc(-c2cc(C(=O)N3CCN(S(=O)(=O)c4ccc(C)cc4)CC3)[nH]n2)cc1 the results were EBI2 antag 53*, CCR6 antagonist 3, APJ agonist 1, APJ antag 2, CXCR6 inh 0, EBI2 conf 49, EBI2 agonist -1 and bGal cs -13.
`CCOC(=O)CN(C(=O)Cn1nnc(-c2ccc(OC)cc2)n1)C(C(=O)NC1CCCC1)c1ccc(F)cc1` (stereo unspecified) gave EBI2 antag 75*, CCR6 antagonist 1, APJ agonist -4, APJ antag 16, CXCR6 inh -6, EBI2 conf 44, EBI2 agonist 1 and bGal cs 5.
`O=C(Nc1nc(-c2cccs2)cs1)c1ccc(S(=O)(=O)N2CCCCC2)cc1` gave EBI2 antag 42*, CCR6 antagonist 20, APJ agonist -6, APJ antag 15, CXCR6 inh 4, EBI2 conf 14, EBI2 agonist 1 and bGal cs 8.
Cc1ccc2[nH]c(C(=O)N3CCN(C(c4ccccc4)c4ccccc4)CC3)cc2c1 was read as EBI2 antag 89*, CCR6 antagonist 9, APJ agonist -2, APJ antag -4, CXCR6 inh 2, EBI2 conf 86*, EBI2 agonist -1 and bGal cs -11.
Screening O=[N+]([O-])c1ccc(N2CCC(=NOCc3ccc(Cl)cc3)CC2)cc1 returned EBI2 antag 53*, CCR6 antagonist 18, APJ agonist -1, APJ antag 6, CXCR6 inh -2, EBI2 conf 26, EBI2 agonist -1 and bGal cs -8.
Cc1ccccc1OCC(=O)NNC(=O)C1CCN(c2ncnc3sc(C)c(C)c23)CC1 was read as EBI2 antag 50*, CCR6 antagonist -9, APJ agonist 4, APJ antag -14, CXCR6 inh -13, EBI2 conf 20, EBI2 agonist 1 and bGal cs 6.
For COc1ccc(N2CCN(S(=O)(=O)CCNC(=O)/C=C/c3ccc4c(c3)OCO4)CC2)cc1 the results were EBI2 antag 13, CCR6 antagonist 1, APJ agonist -1, APJ antag -27 and CXCR6 inh -8.
For COCCOC(=O)c1c(NC(=O)CNC2CCCc3ccccc32)sc(C(N)=O)c1C (stereo unspecified) the results were EBI2 antag 82*, CCR6 antagonist 10, APJ agonist -1, APJ antag -25, CXCR6 inh 5, EBI2 conf 42, EBI2 agonist -2 and bGal cs -6.
COC(=O)C[C@@H]1C[C@@H]2c3cc(NS(=O)(=O)c4ccc(F)cc4)ccc3O[C@@H]2[C@@H](CO)O1 was read as EBI2 antag -5 and CXCR6 inh 1.
For Cc1cc(C(O)c2ncc(-c3ccc(Oc4ccccc4)cc3)[nH]2)ccc1F (stereo unspecified) the results were EBI2 antag 11 and CXCR6 inh -3.
COC(=O)c1cc2c(ccn2-c2ccc(F)cc2)n1Cc1ccc(OC)cc1 was read as EBI2 antag 44*, CCR6 antagonist 26, APJ agonist 2, APJ antag 6, CXCR6 inh 8, EBI2 conf 19, EBI2 agonist 0 and bGal cs 5.
`Cc1cc2nc(-c3ccc(SCC(=O)Nc4nccs4)nc3)[nH]c2cc1C` gave EBI2 antag 55*, CCR6 antagonist 8, CXCR6 inh -7, EBI2 conf 45, EBI2 agonist 0 and bGal cs -11.
Cc1ccc(NC(=O)C2CCN(S(=O)(=O)c3ccc4c(c3)OCCCO4)CC2)nc1 was read as EBI2 antag -8, CCR6 antagonist 2, APJ agonist -2, APJ antag 16 and CXCR6 inh -11.
For Cc1cnc(C(=O)OC(C)C(=O)NCc2ccccc2)cn1 (stereo unspecified) the results were EBI2 antag 7, CCR6 antagonist 5, APJ agonist 7, APJ antag 1 and CXCR6 inh -7.
Screening CC(=C/c1ccco1)/C=N/NC(=O)CSc1nnc(SCc2ccc(C)cc2)s1 returned EBI2 antag 59*, CCR6 antagonist -15, APJ agonist 0, APJ antag -33, CXCR6 inh 8, EBI2 conf 20, EBI2 agonist -1 and bGal cs -9.
Screening CSc1ccc(/C=C/c2ccc3cccc(O)c3n2)cc1 returned EBI2 antag 11, CCR6 antagonist 12, APJ agonist -2, APJ antag 11 and CXCR6 inh 4.
For COC(=O)COc1ccc(S(=O)(=O)NCc2ccc3c(c2)OCO3)cc1 the results were EBI2 antag -14, CCR6 antagonist 2, APJ agonist 0, APJ antag -11 and CXCR6 inh -4.
`Cc1ccc(/C=C/C(=O)OCC(=O)NC(=O)NCc2ccccc2)cc1` gave EBI2 antag 46*, CCR6 antagonist 8, APJ agonist -2, APJ antag -16, CXCR6 inh 8, EBI2 conf 14, EBI2 agonist -1 and bGal cs -7.
For O=C(c1ccc(Br)cc1)N1CCN(Cc2ccccc2)CC1 the results were EBI2 antag 48*, CCR6 antagonist 4, APJ agonist -1, APJ antag 12, CXCR6 inh -3, EBI2 conf 36, EBI2 agonist 0 and bGal cs 5.
CCN1CCN(CCCNC(=O)C2CCN(c3nnc(-n4c(C)ccc4C)s3)CC2)CC1 was read as EBI2 antag -9, CCR6 antagonist 13, APJ agonist -1, APJ antag 11 and CXCR6 inh 0.
N#C/C(=C\c1ccc(Cl)c([N+](=O)[O-])c1)c1ccccn1 was read as EBI2 antag 53*, CCR6 antagonist -5, APJ agonist 5, APJ antag -7, CXCR6 inh -13, EBI2 conf 58*, EBI2 agonist 3 and bGal cs 0.
COc1ccc(Cn2cc(Cn3c4ccccc4c(=O)n3C(C)C)nn2)cc1 was read as EBI2 antag -2 and CXCR6 inh 3.
For O=C1C=C(c2cccc(Cl)c2)C[C@@H](c2ccc(Cl)cc2)C1 the results were EBI2 antag 53*, CCR6 antagonist 25, APJ agonist -3, APJ antag -5, CXCR6 inh 2, EBI2 conf 25, EBI2 agonist -2 and bGal cs -6.
O=C1C=C(c2cc(F)ccc2F)C[C@@H](c2ccc(Cl)cc2)C1 was read as EBI2 antag 29, CCR6 antagonist 22, APJ agonist -4, APJ antag 6 and CXCR6 inh -5.

Screening results as filed in PubChem.
